Experimental data from ChEMBL document CHEMBL1949609, “Synthesis and biological evaluation of novel sinomenine derivatives as anti-inflammatory agents” (Eur J Med Chem, 2012).

Experiments:
[1] = tested on: RAW264.7; assay: Cytotoxicity against mouse RAW264.7 cells after 24 hrs by MTT assay; assay type: cell-based; conditions: RAW264.7, 24 h
Summary of the method: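 Growth of non-LPS RAW264.7 cells was measured by MTT after 24 h with compound: MTT for 4 h, formazan dissolved in DMSO, OD570. Untreated cells were set as 100% viability. IC50 is the concentration giving 50% growth inhibition.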

[2] = tested on: RAW264.7; assay: Antiinflammatory activity in mouse RAW264.7 cells assessed as inhibition of LPS-induced IL-6 production at 10 uM after 12 hrs by ELISA (reference value: 2145.1 +/- 368.7 pg/ml); assay type: functional
Summary of the method: (§1)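 RAW264.7 cells (DMEM, 5% FBS, 37 °C, 5% CO2) were exposed to compound at 10 µM plus LPS 500 ng/mL at the same time, with 0.1% DMSO final. Supernatant TNF-α and IL-6 were measured by ELISA at 6, 12 and 24 h.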

[3] = tested on: RAW264.7; assay: Antiinflammatory activity in mouse RAW264.7 cells assessed as inhibition of LPS-induced IL-6 production at 10 uM after 6 hrs by ELISA (reference value: 1046.1 +/- 111.2 pg/ml); assay type: functional; summary of the method: as §1
[4] = tested on: RAW264.7; assay: Antiinflammatory activity in mouse RAW264.7 cells assessed as inhibition of LPS-induced TNFalpha production at 10 uM after 12 hrs by ELISA (reference value: 4126.8 +/- 282 pg/ml); assay type: functional; summary of the method: as §1
[5] = tested on: RAW264.7; assay: Antiinflammatory activity in mouse RAW264.7 cells assessed as inhibition of LPS-induced TNFalpha production at 10 uM after 24 hrs by ELISA (reference value: 10124 +/- 1137.2 pg/ml); assay type: functional; summary of the method: as §1
[6] = tested on: RAW264.7; assay: Antiinflammatory activity in mouse RAW264.7 cells assessed as inhibition of LPS-induced IL-6 production at 10 uM after 24 hrs by ELISA (reference value: 13412 +/- 1167.6 pg/ml); assay type: functional; summary of the method: as §1
[7] = tested on: RAW264.7; assay: Antiinflammatory activity in mouse RAW264.7 cells assessed as inhibition of LPS-induced TNFalpha production at 10 uM after 6 hrs by ELISA (reference value: 2646.1 +/- 499.8 pg/ml); assay type: functional; summary of the method: as §1
[8] = tested on: RAW264.7; assay: Antiinflammatory activity in mouse RAW264.7 cells assessed as inhibition of LPS-induced nitric oxide production after 24 hrs by Griess method; assay type: functional, cell-based; conditions: RAW264.7, 24 h
Summary of the method: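 Cells were treated with compound (0.5–100 µM; 0.1% DMSO final) and LPS 500 ng/mL together for 24 h. Nitrite in the medium was read with Griess reagent (10 min, room temperature, dark) at OD540. IC50 comes from three separate experiments, each in triplicate.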

SMILES	IC50 [1] [µM]	IC50 [8] [µM]	other results
COC1=C[C@@H]2[C@@H]3Cc4ccc(OC)c(OC(=O)CCCCCC(=O)Oc5c(OC)ccc6c5[C@@]57CCN(C)[C@@H](C6)[C@H]5C=C(OC)C(=O)C7)c4[C@]2(CCN3C)CC1=O	52.7	–	–
COC1=C[C@@H]2[C@@H]3Cc4ccc(OC)c(OCCOCCOc5c(OC)ccc6c5[C@@]57CCN(C)[C@@H](C6)[C@H]5C=C(OC)C(=O)C7)c4[C@]2(CCN3C)CC1=O	59.7	–	–
CCCCCCCOc1c(OC)ccc2c1[C@@]13CCN(C)[C@@H](C2)[C@H]1C=C(OC)C(=O)C3	33.8	21.3	Activity [2]: 513.9 pg/mL; Activity [3]: 207.5 pg/mL; Activity [4]: 4127.2 pg/mL; Activity [5]: 9134.7 pg/mL; Activity [6]: 4370.2 pg/mL; Activity [7]: 2248.7 pg/mL
COC1=C[C@@H]2[C@@H]3Cc4ccc(OC)c(OCCCCCCCCCCOc5c(OC)ccc6c5[C@@]57CCN(C)[C@@H](C6)[C@H]5C=C(OC)C(=O)C7)c4[C@]2(CCN3C)CC1=O	2.8	–	–
COC1=C[C@@H]2[C@@H]3Cc4ccc(OC)c(OCCCCCCCCOc5c(OC)ccc6c5[C@@]57CCN(C)[C@@H](C6)[C@H]5C=C(OC)C(=O)C7)c4[C@]2(CCN3C)CC1=O	5.4	3.8	–
CCCCOc1c(OC)ccc2c1[C@@]13CCN(C)[C@@H](C2)[C@H]1C=C(OC)C(=O)C3	68.1	59.6	–
COC1=C[C@@H]2[C@@H]3Cc4ccc(OC)c(OCCCCOc5c(OC)ccc6c5[C@@]57CCN(C)[C@@H](C6)[C@H]5C=C(OC)C(=O)C7)c4[C@]2(CCN3C)CC1=O	36.7	24.6	Activity [2]: 1321.9 pg/mL; Activity [3]: 853.3 pg/mL; Activity [4]: 3732.8 pg/mL; Activity [5]: 8744.4 pg/mL; Activity [6]: 10038.7 pg/mL; Activity [7]: 2018 pg/mL
COC1=C[C@@H]2[C@@H]3Cc4ccc(OC)c(OCc5cccc(COc6c(OC)ccc7c6[C@@]68CCN(C)[C@@H](C7)[C@H]6C=C(OC)C(=O)C8)c5)c4[C@]2(CCN3C)CC1=O	14.2	–	–
CCCOc1c(OC)ccc2c1[C@@]13CCN(C)[C@@H](C2)[C@H]1C=C(OC)C(=O)C3	> 100	> 100	–
COC1=C[C@@H]2[C@@H]3Cc4ccc(OC)c(OCCOc5c(OC)ccc6c5[C@@]57CCN(C)[C@@H](C6)[C@H]5C=C(OC)C(=O)C7)c4[C@]2(CCN3C)CC1=O	> 100	> 100	–
COC1=C[C@@H]2[C@@H]3Cc4ccc(OC)c(OC(=O)CCCC(=O)Oc5c(OC)ccc6c5[C@@]57CCN(C)[C@@H](C6)[C@H]5C=C(OC)C(=O)C7)c4[C@]2(CCN3C)CC1=O	> 100	> 100	–
CCOc1c(OC)ccc2c1[C@@]13CCN(C)[C@@H](C2)[C@H]1C=C(OC)C(=O)C3	> 100	> 100	–
CCCCCCOc1c(OC)ccc2c1[C@@]13CCN(C)[C@@H](C2)[C@H]1C=C(OC)C(=O)C3	29.1	–	–
COC1=C[C@@H]2[C@@H]3Cc4ccc(OC)c(OCCCCCCCCCOc5c(OC)ccc6c5[C@@]57CCN(C)[C@@H](C6)[C@H]5C=C(OC)C(=O)C7)c4[C@]2(CCN3C)CC1=O	3.7	2.9	–
COC1=C[C@@H]2[C@@H]3Cc4ccc(OC)c(OCCCCCOc5c(OC)ccc6c5[C@@]57CCN(C)[C@@H](C6)[C@H]5C=C(OC)C(=O)C7)c4[C@]2(CCN3C)CC1=O	4.2	3.6	–
CCCCCCCCCOc1c(OC)ccc2c1[C@@]13CCN(C)[C@@H](C2)[C@H]1C=C(OC)C(=O)C3	14.5	–	–
N=C(N)NN [PIMAGEDINE]	–	22.6	–

SMILES	IC50 [1] [µM]	IC50 [8] [µM]	other results
COC1=C[C@@H]2[C@@H]3Cc4ccc(OC)c(OCc5ccc(COc6c(OC)ccc7c6[C@@]68CCN(C)[C@@H](C7)[C@H]6C=C(OC)C(=O)C8)cc5)c4[C@]2(CCN3C)CC1=O	12.5	–	–
CCCCCCCCOc1c(OC)ccc2c1[C@@]13CCN(C)[C@@H](C2)[C@H]1C=C(OC)C(=O)C3	17.6	14.2	–
CCCCCCCCCCOc1c(OC)ccc2c1[C@@]13CCN(C)[C@@H](C2)[C@H]1C=C(OC)C(=O)C3	1.9	–	–
CCCC(=O)Oc1c(OC)ccc2c1[C@@]13CCN(C)[C@@H](C2)[C@H]1C=C(OC)C(=O)C3	> 100	> 100	–
COC1=C[C@@H]2[C@@H]3Cc4ccc(OC)c(OC(=O)CCCCCCCC(=O)Oc5c(OC)ccc6c5[C@@]57CCN(C)[C@@H](C6)[C@H]5C=C(OC)C(=O)C7)c4[C@]2(CCN3C)CC1=O	50.8	29.5	Activity [2]: 1577.1 pg/mL; Activity [3]: 825.5 pg/mL; Activity [4]: 3614.3 pg/mL; Activity [5]: 9003.6 pg/mL; Activity [6]: 12863.3 pg/mL; Activity [7]: 2107.1 pg/mL
CCCCCOc1c(OC)ccc2c1[C@@]13CCN(C)[C@@H](C2)[C@H]1C=C(OC)C(=O)C3	53.4	38.8	–
CCCCC(=O)Oc1c(OC)ccc2c1[C@@]13CCN(C)[C@@H](C2)[C@H]1C=C(OC)C(=O)C3	> 100	> 100	–
COC1=C[C@@H]2[C@@H]3Cc4ccc(OC)c(OCCCCCCOc5c(OC)ccc6c5[C@@]57CCN(C)[C@@H](C6)[C@H]5C=C(OC)C(=O)C7)c4[C@]2(CCN3C)CC1=O	9.5	–	–
COC1=C[C@@H]2[C@@H]3Cc4ccc(OC)c(OCCOCCOCCOc5c(OC)ccc6c5[C@@]57CCN(C)[C@@H](C6)[C@H]5C=C(OC)C(=O)C7)c4[C@]2(CCN3C)CC1=O	> 100	> 100	–
COC1=C[C@@H]2[C@@H]3Cc4ccc(OC)c(OC(=O)CCCCC(=O)Oc5c(OC)ccc6c5[C@@]57CCN(C)[C@@H](C6)[C@H]5C=C(OC)C(=O)C7)c4[C@]2(CCN3C)CC1=O	> 100	> 100	–
COC1=C[C@@H]2[C@@H]3Cc4ccc(OC)c(OC(=O)CCC(=O)Oc5c(OC)ccc6c5[C@@]57CCN(C)[C@@H](C6)[C@H]5C=C(OC)C(=O)C7)c4[C@]2(CCN3C)CC1=O	> 100	> 100	–
CCCCCC(=O)Oc1c(OC)ccc2c1[C@@]13CCN(C)[C@@H](C2)[C@H]1C=C(OC)C(=O)C3	78.1	–	–
COC1=C[C@@H]2[C@@H]3Cc4ccc(OC)c(OCCCCCCCOc5c(OC)ccc6c5[C@@]57CCN(C)[C@@H](C6)[C@H]5C=C(OC)C(=O)C7)c4[C@]2(CCN3C)CC1=O	2.6	–	–
COC1=C[C@@H]2[C@@H]3Cc4ccc(OC)c(OCCOCCOCCOCCOc5c(OC)ccc6c5[C@@]57CCN(C)[C@@H](C6)[C@H]5C=C(OC)C(=O)C7)c4[C@]2(CCN3C)CC1=O	> 100	> 100	–
COC1=C[C@@H]2[C@@H]3Cc4ccc(OC)c(OC(=O)CCCCCCC(=O)Oc5c(OC)ccc6c5[C@@]57CCN(C)[C@@H](C6)[C@H]5C=C(OC)C(=O)C7)c4[C@]2(CCN3C)CC1=O	17.3	–	–
CCCCCCC(=O)Oc1c(OC)ccc2c1[C@@]13CCN(C)[C@@H](C2)[C@H]1C=C(OC)C(=O)C3	38.6	–	–
CCCCCCCC(=O)Oc1c(OC)ccc2c1[C@@]13CCN(C)[C@@H](C2)[C@H]1C=C(OC)C(=O)C3	49.5	32.6	Activity [2]: 733.3 pg/mL; Activity [3]: 229.9 pg/mL; Activity [4]: 3357.8 pg/mL; Activity [5]: 7676.3 pg/mL; Activity [6]: 7143.8 pg/mL; Activity [7]: 2298.9 pg/mL
